Values after ≈ are worked out from the molar mass of the structure shown.

Holding throughout (type): functional
Assay [1] deals with Streptococcus pneumoniae. Briefly: Antibacterial activity against penicillin intermediate-resistant Streptococcus pneumoniae isolate I1 by agar dilution method. In short, it runs like this:
(§1)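 MIC determined by agar dilution on Mueller–Hinton agar against clinically isolated penicillin-intermediate-resistant S. pneumoniae.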
For orientation: Agar dilution tests growth on a series of plates holding different concentrations.

The subject of assay [2] is Staphylococcus aureus. The assay can be described thus: Antibacterial activity against methicillin-susceptible Staphylococcus aureus ATCC 29213 by agar dilution method. The gist of the method:
(§2)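 MIC determined by agar dilution on Mueller–Hinton agar against reference strains.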

In assay [3] the test system is Staphylococcus aureus. The assay can be described thus: Antibacterial activity against methicillin-resistant Staphylococcus aureus 1 by agar dilution method. The gist of the method:
(§3)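 MIC determined by agar dilution on Mueller–Hinton agar against clinical strains of methicillin-resistant S. aureus.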

Assay [4] concerns Staphylococcus aureus. The assay can be described thus: Antibacterial activity against methicillin-resistant Staphylococcus aureus 2 by agar dilution method. The gist of the method:
as §3

Assay [5] relates to Staphylococcus aureus. The assay can be described thus: Antibacterial activity against methicillin-resistant Staphylococcus aureus 3 by agar dilution method. The gist of the method:
as §3

For assay [6], the system named is Staphylococcus aureus. Briefly: Antibacterial activity against methicillin-susceptible Staphylococcus aureus isolate 1 by agar dilution method. The gist of the method:
(§4)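 MIC determined by agar dilution on Mueller–Hinton agar against clinically isolated methicillin-susceptible S. aureus.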

In assay [7] the test system is Staphylococcus aureus. Briefly: Antibacterial activity against methicillin-susceptible Staphylococcus aureus isolate 2 by agar dilution method. In short, it runs like this:
as §4

Assay [8] deals with Staphylococcus aureus. The assay can be described thus: Antibacterial activity against methicillin-susceptible Staphylococcus aureus isolate 3 by agar dilution method. The gist of the method:
as §4

Assay [9] concerns Streptococcus pneumoniae. Briefly: Antibacterial activity against Streptococcus pneumoniae ATCC 49619 by agar dilution method. The settings on record: ATCC49619. In short, it runs like this: as §2
Assay [10] has as its system Streptococcus pneumoniae. Briefly: Antibacterial activity against penicillin intermediate-resistant Streptococcus pneumoniae isolate I2 by agar dilution method. The gist of the method: as §1
Assay [11] relates to Streptococcus pneumoniae. Briefly: Antibacterial activity against penicillin intermediate-resistant Streptococcus pneumoniae isolate I3 by agar dilution method. The gist of the method: as §1
The test system of assay [12] is Streptococcus pneumoniae. Briefly: Antibacterial activity against penicillin-susceptible Streptococcus pneumoniae isolate S1 by agar dilution method. In short, it runs like this: (§5)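 MIC measured by agar dilution on Mueller–Hinton agar. Strains were a reference culture and clinically isolated strains. The pneumococcal isolates were penicillin-susceptible clinical isolates.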

Assay [13] deals with Streptococcus pneumoniae. The assay can be described thus: Antibacterial activity against penicillin-susceptible Streptococcus pneumoniae isolate S2 by agar dilution method. In short, it runs like this:
as §5

Assay [14] deals with Streptococcus pyogenes. Briefly: Antibacterial activity against Streptococcus pyogenes ATCC 8668 by agar dilution method. The gist of the method:
as §5

Assay [15] relates to Streptococcus pyogenes. Briefly: Antibacterial activity against Streptococcus pyogenes isolate 1 by agar dilution method. The gist of the method: as §5
Assay [16] concerns Streptococcus pyogenes. The assay can be described thus: Antibacterial activity against Streptococcus pyogenes isolate 2 by agar dilution method. In short, it runs like this: as §5
Assay [17] concerns Streptococcus pyogenes. Briefly: Antibacterial activity against Streptococcus pyogenes isolate 3 by agar dilution method. In short, it runs like this:
as §5

Regarding `CC[C@H]1OC(=O)[C@H](C)C(=O)[C@H](C)[C@@H](O[C@@H]2O[C@H](C)C[C@H](N(C)C)[C@H]2O)[C@](C)(OC)C[C@@H](C)/C(=N\OC/C=C/c2cccc(C3OCCO3)c2)[C@H](C)[C@@H](O)[C@]1(C)O`, the minimum inhibitory concentration (MIC) (as a rule, the smallest concentration in the dilution series that meets the test's criterion for growth inhibition) against Streptococcus pneumoniae [1] was 64 µg/mL (≈ 80.9 µM); in the assay on Staphylococcus aureus [2] it was 0.5 µg/mL (≈ 0.632 µM); with Staphylococcus aureus [3], 128 µg/mL (≈ 162 µM); against Staphylococcus aureus [4] it was 128 µg/mL (≈ 162 µM); with Staphylococcus aureus [5] it was 1 µg/mL (≈ 1.26 µM); against Staphylococcus aureus [6] it was 1 µg/mL (≈ 1.26 µM). In addition, the minimal inhibitory concentration (MIC) was determined as 1 µg/mL (≈ 1.26 µM) with Staphylococcus aureus [7]; 0.5 µg/mL (≈ 0.632 µM) in the assay with Staphylococcus aureus [8]; 0.25 µg/mL (≈ 0.316 µM) with Streptococcus pneumoniae [9]; 0.25 µg/mL (≈ 0.316 µM) against Streptococcus pneumoniae [10]; 0.25 µg/mL (≈ 0.316 µM) with Streptococcus pneumoniae [11]; 0.06 µg/mL (≈ 0.0759 µM) against Streptococcus pneumoniae [12]. Besides, the minimum inhibitory concentration (MIC) in the assay with Streptococcus pneumoniae [13] was 0.06 µg/mL (≈ 0.0759 µM); in the assay with Streptococcus pyogenes [14], 0.25 µg/mL (≈ 0.316 µM); with Streptococcus pyogenes [15] it was 0.06 µg/mL (≈ 0.0759 µM); with Streptococcus pyogenes [16], 0.25 µg/mL (≈ 0.316 µM); with Streptococcus pyogenes [17], 0.25 µg/mL (≈ 0.316 µM).

For the compound `CC[C@H]1OC(=O)[C@H](C)C(=O)[C@H](C)[C@@H](O[C@@H]2O[C@H](C)C[C@H](N(C)C)[C@H]2O)[C@](C)(OC)C[C@@H](C)/C(=N\OC/C=C/c2ccc(OC)c(OC)c2)[C@H](C)[C@@H](O)[C@]1(C)O`, the MIC in the assay on Streptococcus pneumoniae [1] was found to be 32 µg/mL (≈ 41.1 µM); with Staphylococcus aureus [2], 1 µg/mL (≈ 1.28 µM); in the assay on Staphylococcus aureus [3] it was 128 µg/mL (≈ 164 µM); with Staphylococcus aureus [4] it was 128 µg/mL (≈ 164 µM); with Staphylococcus aureus [5] it was 1 µg/mL (≈ 1.28 µM); with Staphylococcus aureus [6], 0.5 µg/mL (≈ 0.642 µM). The minimum inhibitory concentration (MIC) against Staphylococcus aureus [7] turned out to be 1 µg/mL (≈ 1.28 µM); with Staphylococcus aureus [8], 1 µg/mL (≈ 1.28 µM); against Streptococcus pneumoniae [9], 0.25 µg/mL (≈ 0.321 µM); against Streptococcus pneumoniae [10], 0.5 µg/mL (≈ 0.642 µM); with Streptococcus pneumoniae [11], 0.5 µg/mL (≈ 0.642 µM); with Streptococcus pneumoniae [12] it was 0.06 µg/mL (≈ 0.077 µM). Moreover, the minimum inhibitory concentration (MIC) amounted to 0.06 µg/mL (≈ 0.077 µM) against Streptococcus pneumoniae [13]; 0.25 µg/mL (≈ 0.321 µM) against Streptococcus pyogenes [14]; 0.06 µg/mL (≈ 0.077 µM) with Streptococcus pyogenes [15]; 0.25 µg/mL (≈ 0.321 µM) against Streptococcus pyogenes [16]; 0.25 µg/mL (≈ 0.321 µM) in the assay with Streptococcus pyogenes [17].

As for `CC[C@H]1OC(=O)[C@H](C)C(=O)[C@H](C)[C@@H](O[C@@H]2O[C@H](C)C[C@H](N(C)C)[C@H]2O)[C@](C)(OC)C[C@@H](C)/C(=N\OC/C=C/c2ccc(OC)cc2)[C@H](C)[C@@H](O)[C@]1(C)O`, the minimal inhibitory concentration (MIC) against Streptococcus pneumoniae [1] amounted to 64 µg/mL (≈ 85.5 µM); with Staphylococcus aureus [2], 2 µg/mL (≈ 2.67 µM); in the assay with Staphylococcus aureus [3] it was 128 µg/mL (≈ 171 µM); against Staphylococcus aureus [4], 126 µg/mL (≈ 168 µM); against Staphylococcus aureus [5], 2 µg/mL (≈ 2.67 µM); against Staphylococcus aureus [6], 2 µg/mL (≈ 2.67 µM). In addition, the MIC with Staphylococcus aureus [7] stood at 1 µg/mL (≈ 1.34 µM); in the assay with Staphylococcus aureus [8] it was 1 µg/mL (≈ 1.34 µM); against Streptococcus pneumoniae [9], 0.5 µg/mL (≈ 0.668 µM); in the assay on Streptococcus pneumoniae [10], 0.5 µg/mL (≈ 0.668 µM); with Streptococcus pneumoniae [11] it was 0.5 µg/mL (≈ 0.668 µM); against Streptococcus pneumoniae [12], 0.25 µg/mL (≈ 0.334 µM). The minimum inhibitory concentration (MIC) in the assay with Streptococcus pneumoniae [13] came to 0.25 µg/mL (≈ 0.334 µM); in the assay on Streptococcus pyogenes [14], 0.5 µg/mL (≈ 0.668 µM); in the assay on Streptococcus pyogenes [15], 0.25 µg/mL (≈ 0.334 µM); in the assay on Streptococcus pyogenes [16] it was 0.5 µg/mL (≈ 0.668 µM); against Streptococcus pyogenes [17] it was 0.5 µg/mL (≈ 0.668 µM).

Regarding `CC[C@H]1OC(=O)[C@H](C)C(=O)[C@H](C)[C@@H](O[C@@H]2O[C@H](C)C[C@H](N(C)C)[C@H]2O)[C@](C)(OC)C[C@@H](C)/C(=N\OC/C=C/c2cccc(OC)c2)[C@H](C)[C@@H](O)[C@]1(C)O`, the MIC in the assay with Streptococcus pneumoniae [1] was found to be 64 µg/mL (≈ 85.5 µM); in the assay with Staphylococcus aureus [2] it was 2 µg/mL (≈ 2.67 µM); with Staphylococcus aureus [3], 128 µg/mL (≈ 171 µM); with Staphylococcus aureus [4], 128 µg/mL (≈ 171 µM); in the assay on Staphylococcus aureus [5], 2 µg/mL (≈ 2.67 µM); against Staphylococcus aureus [6] it was 2 µg/mL (≈ 2.67 µM). For the same compound, the MIC amounted to 2 µg/mL (≈ 2.67 µM) in the assay with Staphylococcus aureus [7]; 2 µg/mL (≈ 2.67 µM) with Staphylococcus aureus [8]; 1 µg/mL (≈ 1.34 µM) in the assay on Streptococcus pneumoniae [9]; 1 µg/mL (≈ 1.34 µM) against Streptococcus pneumoniae [10]; 64 µg/mL (≈ 85.5 µM) against Streptococcus pneumoniae [11]; 0.25 µg/mL (≈ 0.334 µM) against Streptococcus pneumoniae [12]. Further, the minimum inhibitory concentration (MIC) against Streptococcus pneumoniae [13] came to 0.25 µg/mL (≈ 0.334 µM); in the assay on Streptococcus pyogenes [14], 1 µg/mL (≈ 1.34 µM); against Streptococcus pyogenes [15], 0.25 µg/mL (≈ 0.334 µM); against Streptococcus pyogenes [16] it was 1 µg/mL (≈ 1.34 µM); against Streptococcus pyogenes [17], 1 µg/mL (≈ 1.34 µM).

Regarding `CC[C@H]1OC(=O)[C@H](C)C(=O)[C@H](C)[C@@H](O[C@@H]2O[C@H](C)C[C@H](N(C)C)[C@H]2O)[C@](C)(OC)C[C@@H](C)/C(=N\OC/C=C/c2cncnc2)[C@H](C)[C@@H](O)[C@]1(C)O`, the minimal inhibitory concentration (MIC) with Streptococcus pneumoniae [1] was 128 µg/mL (≈ 178 µM); in the assay on Staphylococcus aureus [2] it was 0.5 µg/mL (≈ 0.694 µM); with Staphylococcus aureus [3], 128 µg/mL (≈ 178 µM); with Staphylococcus aureus [4], 128 µg/mL (≈ 178 µM); against Staphylococcus aureus [5] it was 0.5 µg/mL (≈ 0.694 µM); in the assay on Staphylococcus aureus [6] it was 0.5 µg/mL (≈ 0.694 µM). The MIC in the assay on Staphylococcus aureus [7] is 0.5 µg/mL (≈ 0.694 µM); against Staphylococcus aureus [8], 0.5 µg/mL (≈ 0.694 µM); with Streptococcus pneumoniae [9], 0.25 µg/mL (≈ 0.347 µM); in the assay on Streptococcus pneumoniae [10] it was 0.5 µg/mL (≈ 0.694 µM); with Streptococcus pneumoniae [11], 1 µg/mL (≈ 1.39 µM); against Streptococcus pneumoniae [12], 0.125 µg/mL (≈ 0.173 µM). Further, the minimal inhibitory concentration (MIC) against Streptococcus pneumoniae [13] came out at 0.125 µg/mL (≈ 0.173 µM); in the assay with Streptococcus pyogenes [14], 0.25 µg/mL (≈ 0.347 µM); in the assay on Streptococcus pyogenes [15], 0.06 µg/mL (≈ 0.0832 µM); with Streptococcus pyogenes [16] it was 0.25 µg/mL (≈ 0.347 µM); with Streptococcus pyogenes [17] it was 0.25 µg/mL (≈ 0.347 µM).

With `CC[C@H]1OC(=O)[C@H](C)C(=O)[C@H](C)[C@@H](O[C@@H]2O[C@H](C)C[C@H](N(C)C)[C@H]2O)[C@](C)(OC)C[C@@H](C)/C(=N\OC/C=C/c2cccnc2)[C@H](C)[C@@H](O)[C@]1(C)O`, the MIC is 64 µg/mL (≈ 88.9 µM) in the assay on Streptococcus pneumoniae [1]; 0.5 µg/mL (≈ 0.695 µM) in the assay with Staphylococcus aureus [2]; 128 µg/mL (≈ 178 µM) in the assay with Staphylococcus aureus [3]; 128 µg/mL (≈ 178 µM) against Staphylococcus aureus [4]; 0.5 µg/mL (≈ 0.695 µM) in the assay with Staphylococcus aureus [5]; 0.25 µg/mL (≈ 0.347 µM) in the assay with Staphylococcus aureus [6]. For the same compound, the MIC against Staphylococcus aureus [7] was 0.25 µg/mL (≈ 0.347 µM); against Staphylococcus aureus [8] it was 0.25 µg/mL (≈ 0.347 µM); in the assay on Streptococcus pneumoniae [9], 0.125 µg/mL (≈ 0.174 µM); in the assay on Streptococcus pneumoniae [10], 0.25 µg/mL (≈ 0.347 µM); in the assay with Streptococcus pneumoniae [11] it was 0.06 µg/mL (≈ 0.0833 µM); in the assay with Streptococcus pneumoniae [12] it was 0.06 µg/mL (≈ 0.0833 µM). Besides, the MIC in the assay on Streptococcus pneumoniae [13] amounted to 0.06 µg/mL (≈ 0.0833 µM); against Streptococcus pyogenes [14], 0.25 µg/mL (≈ 0.347 µM); in the assay on Streptococcus pyogenes [15] it was 0.06 µg/mL (≈ 0.0833 µM); against Streptococcus pyogenes [16], 0.06 µg/mL (≈ 0.0833 µM); in the assay on Streptococcus pyogenes [17], 0.06 µg/mL (≈ 0.0833 µM).

The record behind these values is ChEMBL document CHEMBL1156205, “Synthesis and antibacterial activity of new 9-O-arylpropenyloxime ketolides” (2010).
